Insulin prom inh – TRM-6 insulin promoter activity inhibition. 130,000 compounds, 0.9% hits. inhibition, % at 2 µM. TRM-6 cells (human fetal islet line), insulin promoter-eGFP reporter, imaging; reporter expression induced with tamoxifen;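 active means inhibition above the mean plus 3 SD, with well images judged a real hit on visual review, cut at about 60% in these data, passing the limit was not always enough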
Yeast lifespan up – yeast lifespan extension | 130,000 compounds, 0.68% hits | S. cerevisiae growth with nicotinamide, OD615; deaD strain in restrictive glucose medium | inhibition of the nicotinamide effect, % at 10 µM;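 active means inhibition above a set limit, placed 3 SD over the median of all compounds, cut at about 26% in these data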;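 further: 0% = nicotinamide-treated wells and 100% = cells grown without nicotinamide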
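Assay system: engineered S. cerevisiae DeaD replicative-lifespan strain, galactose-grown log-phase cells; Buffer or medium: CSMM-D glucose medium, restrictive; Probe or stimulus: nicotinamide 1.5 mM; Compound: single dose 10 µM compound, 0.25% DMSO; Schedule: 4 h preincubation then 48 h treatment at 30 °C; Technique: OD615 measurement.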
MDM2 E3 inh – inhibitors of human Mdm2 E3 ubiquitin ligase | AID 1230 | 210,000 compounds, 0.11% hits | cell-based MDM2 ubiquitination luciferase reporter, 2 h; 0 = plate control, 100 = twice control, blank-subtracted | Q00987 | signal enhancement, % at 5 µM;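 active means signal enhancement of 30% or more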;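 further: luminescence tracks abundance of the self-degrading MDM2-luciferase fusion protein; higher signal means inhibition of MDM2 E3 ligase activity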
Target sequence (Q00987 whole entry, looked up, the tested form may be a part): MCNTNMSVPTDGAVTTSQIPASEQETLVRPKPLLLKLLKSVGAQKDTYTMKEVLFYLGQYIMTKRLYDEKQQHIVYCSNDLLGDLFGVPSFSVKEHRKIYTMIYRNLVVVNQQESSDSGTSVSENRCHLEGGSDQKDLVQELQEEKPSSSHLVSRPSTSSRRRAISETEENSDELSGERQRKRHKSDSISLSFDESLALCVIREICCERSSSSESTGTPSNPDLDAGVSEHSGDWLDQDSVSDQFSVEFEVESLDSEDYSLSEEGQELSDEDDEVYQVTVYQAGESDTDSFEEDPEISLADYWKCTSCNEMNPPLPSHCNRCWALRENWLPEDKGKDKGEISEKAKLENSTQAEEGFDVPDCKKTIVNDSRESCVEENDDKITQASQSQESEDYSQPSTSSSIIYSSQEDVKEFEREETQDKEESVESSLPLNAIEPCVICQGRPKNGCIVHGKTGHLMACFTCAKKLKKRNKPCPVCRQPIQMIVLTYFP
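Assay system: stable mammalian line carrying autodegrading MDM2–luciferase fusion reporter; amount: 2000 cells seeded into each well; buffer or medium: DMEM; benchmarks: plate control and blank wells; signal: luciferase luminescence; timing: 2 h compound exposure at 37 °C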
RAM inhibit – inhibitors of the yeast RAM network; 190,000 compounds, 1.8% hits; inhibition, % at 50 µM; AID 868; S. cerevisiae dse1pr::URA3 reporter, 5-FOA growth OD615, 2 d; analog-sensitive cbk1-as2 kinase mutant strain;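 active means inhibition above a set limit, 3 SD over mean compound inhibition, cut at about 8.4% in these data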;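 further: 0% = DMSO-only wells with no growth and 100% = 10 µM 1-NA-PP1 full growth; inhibition rescues growth on 5-FOA so higher OD means more RAM inhibition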
Measles CPE – protection of cells from measles virus; Measles virus-infected cells, CPE protection, absorbance; 140,000 compounds, 1.5% hits; protection (pct of control), % at 4 µM; in the data active means protection mostly above about 24%, no sharp cut-off; inactive means mostly below about 26%
Yeast growth inh – yeast BB579 growth reduction in restrictive medium; S. cerevisiae BB579 growth, OD615, 48 h; inhibition, % at 10 µM; 140,000 compounds, 0.51% hits; AID 804;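 active means inhibition above a set limit, 3 SD over the mean compound inhibition, cut at about 44% in these data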
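test system = yeast BB579 (DeaD) | buffer or medium = restrictive CSMM-D medium | doses = single compound dose of 10 µM, 0.25% DMSO final | times = 4 h preincubation and 48 h exposure at 30 °C | technique = culture absorbance at 615 nm | benchmarks = amphotericin B 10 µg/mL, positive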
Starred values were filed as active, the others as inactive; ? = inconclusive; · = no result given. Rows were chosen to be rich in hits. Some 4% of all compounds tested hit in one or more screens of this group.

SMILES	Insulin prom inh	Yeast lifespan up	MDM2 E3 inh	RAM inhibit	Measles CPE	Yeast growth inh
Cc1ccc(C(=O)c2c(C)oc3c2C(=O)C(=O)c2ccccc2-3)cc1	-11	-11	-5	0	3	70*
CNc1cc(C)nc(-n2nc(C)cc2C)n1	43	0	-12	0	5	-4
CC(C)c1ccc(-c2c(C#N)c(N)nc(SCC(=O)N3CCCCCC3)c2C#N)cc1	7	-2	·	5	13	-57
COc1cc(/C=C2/C(=O)ON=C2c2ccccc2)ccc1O	0	12	8	0	10	86*
CCOC(=O)c1c(-c2cccs2)csc1NC(=O)C(C)(C)C	-23	-11	-12	8.6*	6	-23
Cc1ccc2nsnc2c1S(=O)(=O)NCc1ccncc1	·	-3	-30	1	6	-3
O=C(Nc1cccc(F)c1)c1ccc(-c2ccccc2Cl)o1	?	-7	·	10*	9	-21
Brc1c(-c2ccccc2)nc2n1Cc1ccccc1-2	·	·	-6	·	·	·
O=C1CC(N2CCOCC2)C(=O)N1Cc1ccc(N2CCCC2=O)cc1 (stereo not drawn)	39	-5	-5	2	42*	20
Cc1ccc(-n2nc(C)c3c2OC(N)=C(C#N)C3c2ccoc2)cc1 (stereo not drawn)	·	30*	-6	0	5	-66
CC(=O)NS(=O)(=O)c1ccc(NC(=O)C(Sc2ccccc2)c2ccccc2)cc1 (stereo not drawn)	0	-18	3	-1	17	-68
CS/C(=N\S(=O)(=O)c1cccs1)Nc1ccc(Cl)cc1	·	6	-7	0	11	-35
CC(C)CC(c1nnnn1Cc1ccc2c(c1)OCO2)N1CCC(C(N)=O)CC1 (stereo not drawn)	·	·	-8	1	·	·
Cc1ccc(C(=O)Nc2ccc3c(c2)CCC3)o1	16	-15	-5	0	27	-1
COc1ccc(C(=O)Nc2cc([N+](=O)[O-])ccc2N2CCCC2)cc1	18	·	-11	8.5*	·	·
O=C(CSc1nnc(-c2n[nH]c3ccccc23)n1-c1ccccc1)Nc1cccc(Cl)c1	·	7	2	8.8*	16	-47
Cc1nc(CSc2nnc(C)s2)cs1	62*	4	-1	2	2	-53
CCOC(=O)N1CCC(=C2c3ccc(Cl)cc3CCc3cccnc32)CC1	38	33*	·	1	12	-56
CCc1ccc(NC2=NC(C(=O)NC3CCCCC3)CC(=O)N2)cc1 (stereo not drawn)	-82	-1	0	0	56*	5
CCCN(CCC)CCNc1c(NC2CCN(C(=O)OCC)CC2)c(=O)c1=O	·	-4	48*	0	10	-34
Cc1ccc(Sc2cnn(-c3ccccc3)c(=O)c2Cl)cc1	·	31*	-10	2	4	-9
CS(=O)(=O)c1ccc(C(=O)NC2CCCc3ccccc32)cc1 (stereo not drawn)	·	·	-17	2	·	·
CCCCN(C(=O)NC(=O)Nc1ccccc1OC)S(C)(=O)=O	·	-27	-7	1	28*	-35
O=c1c(Cc2ccc(F)cc2)c(O)ccn1CCCn1ccnc1	·	·	-10	1	·	·
Cc1c(Cl)c([N+](=O)[O-])nn1CCCC(=O)Nc1c(Cl)cccc1Cl	20	4	6	9.9*	2	-67
SMILES	Insulin prom inh	Yeast lifespan up	MDM2 E3 inh	RAM inhibit	Measles CPE	Yeast growth inh
COc1ccc(NC(=O)/C=C/c2cc(Br)ccc2OC)cc1	-20	-9	2	1	23*	-1
CS/C(=N\S(=O)(=O)c1cccs1)Nc1ccc(Br)cc1F	-21	31*	-17	1	5	-10
O=C(CN1C(=O)COc2ccccc21)Nc1ccc2c(c1)OCCO2	25	54*	-13	3	11	-32
Cc1ccc(-n2c(O)c(C=Nc3ccccc3-c3n[nH]c(=S)[nH]c3=O)c3ccccc3c2=O)c(C)c1	-26	·	1	11*	·	·
C[C@H](NC(=O)c1nc[nH]c1C(=O)N[C@@H](CCCCNC(=O)OC(C)(C)C)C(=O)OC(C)(C)C)c1ccccc1	·	·	3	·	·	·
Fc1ccc(-c2csc(-c3ccncc3)n2)cc1	-15	·	-20	1	·	·
CCOc1ccc(S(=O)(=O)n2cc(-c3ccc(F)cc3)c(N)n2)cc1	87*	-4	-12	6	2	-7
Cc1cc(C(=O)CCl)c(C)n1CCc1ccc(F)cc1	100*	·	-34	2	·	·
CCC(CC)c1nnc(NC(=O)C2=NNC(=O)CC2)s1	17	·	9	2	·	·
O=S(=O)(Cc1ccccc1)NCc1cccnc1	-222	-18	-3	0	3	45*
CC1Cc2ccccc2N1C(=O)CCn1c(=O)sc2ccccc21 (stereo not drawn)	·	·	1	·	·	·
CCCC(=O)c1c(NCCO)cc(C)oc1=O	14	·	-13	0	·	·
CCc1cc2c(SCC(=O)c3ccc(C)cc3)ncnc2s1	-87	·	0	9.9*	41*	-43
O=C(Nc1cccc(N=Cc2cc(Cl)cc(Br)c2O)c1)c1ccco1	0	7	-11	-1	16	56*
O=C(O)C1C2CCC(O2)C1C(=O)Nc1cnn(Cc2ccccc2)c1 (stereo not drawn)	·	8	-17	0	7	-8
O=C(Nc1ccc(F)cc1F)N1CCN(c2ncccn2)CC1	-57	-7	-3	0	12	7
CCOc1cc(/C=N/NC(=O)c2ccc(-c3csc(Nc4ccc(C)cc4)n3)cc2)ccc1OCC(=O)O	6	·	-6	8.9*	·	·
Clc1cccc2c1CCN(Cc1nc(-c3cnccn3)no1)C2	·	·	-18	1	·	·
COc1ccc(NC(=O)c2cc(S(=O)(=O)N(Cc3ccccc3)c3ccccc3)ccc2Cl)cn1	-12	9	-8	7	39*	-45
CCCn1c(SCC(=O)Nc2ccc(C(=O)Nc3ccccc3OC)cc2)n[nH]c1=O	-7	·	15	9.2*	·	·
O=C(CCc1ccccc1)Nc1cc(Cl)ccc1O	-68	-16	-12	0	36*	-64
COc1cc(NC(=S)NCCC(c2ccccc2)c2ccccc2)cc(OC)c1	19	-4	7	9.1*	15	13
S=c1[nH]nc(COc2ccccc2)n1/N=C/c1ccncc1	-12	·	-11	2	·	·
O=C(O)c1cc(O)ccc1NC(=O)c1cccc2ccccc12	·	·	-4	·	·	·
CC(=O)Nc1ccc(C(=S)NCCCO)cc1	·	·	6	2	·	·
O=C(COc1ccccc1)Nc1ccc([N+](=O)[O-])cc1	-103	-8	-6	3	14	-4
Cc1cccn2c(CNCC3(c4ccccc4)CCCC3)c(C(=O)N3CCOCC3)nc12	-33	·	-3	0	·	·
c1ccc2sc(NC3=NCN(CCN4CCOCC4)CN3)nc2c1	-133	·	-6	1	·	·

Compound activity: PubChem, several laboratories
